Source: ChEMBL document CHEMBL2401626 (J Med Chem, 2013)
The source made the active and inactive calls. The calls are words filed in the database; no cut-off is given here.

Assays:
[1] = Cytotoxicity against human SH-SY5Y cells assessed as cell viability at 10 uM after 24 hrs by MTT assay; type: cell-based
Outline: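 SH-SY5Y cells seeded 5 × 10^4/well, then exposed to compound for 24 h at 37 °C. MTT (0.5 mg/mL final) added for 4 h; formazan dissolved in DMSO and read at 570 nm. Viability is treated/untreated absorbance × 100, each corrected for zero-day control. Three independent experiments in sextuplicate.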

[2] = target: T1, Amine oxidase [flavin-containing] B (Homo sapiens, UniProt P27338)
T1 sequence (P27338 whole entry): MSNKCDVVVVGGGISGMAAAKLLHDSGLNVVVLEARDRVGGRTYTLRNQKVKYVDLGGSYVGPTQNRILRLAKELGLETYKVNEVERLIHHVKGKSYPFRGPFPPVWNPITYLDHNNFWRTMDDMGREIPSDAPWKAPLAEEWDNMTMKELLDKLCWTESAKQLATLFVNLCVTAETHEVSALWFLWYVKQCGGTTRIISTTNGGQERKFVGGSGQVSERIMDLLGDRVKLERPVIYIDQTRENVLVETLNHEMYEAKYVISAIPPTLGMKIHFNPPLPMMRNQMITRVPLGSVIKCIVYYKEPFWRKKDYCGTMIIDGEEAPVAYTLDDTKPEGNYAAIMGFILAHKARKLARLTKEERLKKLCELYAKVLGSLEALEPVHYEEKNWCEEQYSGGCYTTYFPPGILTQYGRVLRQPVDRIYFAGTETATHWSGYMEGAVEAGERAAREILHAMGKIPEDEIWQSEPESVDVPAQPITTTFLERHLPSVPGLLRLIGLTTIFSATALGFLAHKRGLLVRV

[3] = target: T2, Amine oxidase [flavin-containing] A (Homo sapiens, UniProt P21397); assay: Inhibition of human recombinant MAOA using p-tyramine as substrate incubated for 15 mins prior to substrate addition measured after 20 mins by fluorescence plate reader analysis
T2 sequence (P21397 whole entry): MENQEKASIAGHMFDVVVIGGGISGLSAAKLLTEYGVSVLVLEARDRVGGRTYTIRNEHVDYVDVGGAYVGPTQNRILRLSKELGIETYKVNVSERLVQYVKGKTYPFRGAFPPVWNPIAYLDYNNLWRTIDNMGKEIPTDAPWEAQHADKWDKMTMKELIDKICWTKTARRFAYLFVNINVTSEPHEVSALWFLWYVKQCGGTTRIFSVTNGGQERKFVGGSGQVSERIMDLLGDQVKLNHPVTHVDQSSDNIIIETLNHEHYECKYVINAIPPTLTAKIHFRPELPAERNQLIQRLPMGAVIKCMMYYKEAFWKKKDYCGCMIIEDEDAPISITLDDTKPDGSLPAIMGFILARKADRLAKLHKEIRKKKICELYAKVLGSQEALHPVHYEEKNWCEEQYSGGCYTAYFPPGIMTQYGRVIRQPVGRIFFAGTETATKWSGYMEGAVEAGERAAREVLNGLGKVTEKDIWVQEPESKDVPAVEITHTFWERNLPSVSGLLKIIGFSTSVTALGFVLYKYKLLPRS

[4] = target: Cholinesterase (Equus caballus, UniProt P81908); assay: Inhibition of equine serum BuChE using butylthiocholine chloride as substrate preincubated for 15 mins followed by substrate addition measured every 1 min by Ellman's method
[5] = target: Acetylcholinesterase (Electrophorus electricus, UniProt O42275); assay: Inhibition of electric eel AChE using acetylthiocholine chloride as substrate preincubated for 15 mins followed by substrate addition measured every 1 min by Ellman's method
Outline: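 Ellman method in 0.1 M potassium phosphate buffer, pH 8.0, 1 mL assay containing DTNB and thiocholine substrate (each 50 μL of 0.01 M stock). Enzyme (AChE stock 2.0 units/mL) preincubated with compound 15 min at 37 °C, then substrate added. A412 read at 1 min intervals at 37 °C. Each concentration in triplicate. IC50 from at least three experiments.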

[6] = target: Amyloid-beta precursor protein (Homo sapiens, UniProt P05067)
[7] = test system: Mus musculus; assay: Acute toxicity in KM mouse at 677 to 2000 mg/kg, po after 14 days; type: organism-based; set-up: dose 677-2000 mg/kg, route oral; settings: in vivo, 336 h
Outline: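 Male KM mice (22 days, 18−20 g), fasted overnight with free access to water, n = 5 per group; single oral dose of 0, 677, 1333 or 2000 mg/kg suspended in 0.5% CMC-Na. Watched continuously for 4 h, intermittently for 24 h, then occasionally to day 14 for behaviour and mortality; killed day 14, heart, liver and kidneys examined macroscopically.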

[8] = test system: SH-SY5Y; assay: Antioxidant activity in human SH-SY5Y cells assessed as decrease in t-BuOOH-induced intracellular ROS production at 5 to 20 uM incubated for 24 hrs prior to t-BuOOH challenge measured after 30 mins by DCFHDA-based fluorescence assay; type: functional, cell-based
Outline: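 SH-SY5Y cells (DMEM, 10% FCS, 37 °C, 5% CO2) seeded 1 × 10^4/well and grown 24 h. Compound added for 24 h; Trolox control at 5, 10, 20 μM. Cells are then washed, loaded with 5 μM DCFH-DA in PBS for 30 min, and challenged with 0.1 mM t-BuOOH for 30 min. Fluorescence read at ex 485/em 535 nm. Result is % of control by formula; three independent experiments in sextuplicate.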

Cholinesterase, sequence (P81908 whole entry): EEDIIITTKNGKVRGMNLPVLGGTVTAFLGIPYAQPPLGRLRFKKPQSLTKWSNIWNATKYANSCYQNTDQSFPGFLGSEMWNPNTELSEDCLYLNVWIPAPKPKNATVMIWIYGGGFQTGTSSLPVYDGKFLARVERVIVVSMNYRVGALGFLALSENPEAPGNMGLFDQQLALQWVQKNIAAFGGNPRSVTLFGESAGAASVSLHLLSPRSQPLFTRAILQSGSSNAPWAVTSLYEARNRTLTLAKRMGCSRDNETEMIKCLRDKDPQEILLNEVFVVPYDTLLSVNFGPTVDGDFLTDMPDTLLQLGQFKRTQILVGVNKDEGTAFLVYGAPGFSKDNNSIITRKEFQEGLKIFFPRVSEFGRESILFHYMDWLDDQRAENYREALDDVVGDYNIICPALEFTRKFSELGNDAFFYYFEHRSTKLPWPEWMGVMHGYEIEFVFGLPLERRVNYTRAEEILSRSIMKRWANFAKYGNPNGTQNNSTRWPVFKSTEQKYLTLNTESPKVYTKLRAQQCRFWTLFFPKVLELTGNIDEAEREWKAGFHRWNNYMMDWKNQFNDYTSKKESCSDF
Acetylcholinesterase, sequence (O42275 whole entry): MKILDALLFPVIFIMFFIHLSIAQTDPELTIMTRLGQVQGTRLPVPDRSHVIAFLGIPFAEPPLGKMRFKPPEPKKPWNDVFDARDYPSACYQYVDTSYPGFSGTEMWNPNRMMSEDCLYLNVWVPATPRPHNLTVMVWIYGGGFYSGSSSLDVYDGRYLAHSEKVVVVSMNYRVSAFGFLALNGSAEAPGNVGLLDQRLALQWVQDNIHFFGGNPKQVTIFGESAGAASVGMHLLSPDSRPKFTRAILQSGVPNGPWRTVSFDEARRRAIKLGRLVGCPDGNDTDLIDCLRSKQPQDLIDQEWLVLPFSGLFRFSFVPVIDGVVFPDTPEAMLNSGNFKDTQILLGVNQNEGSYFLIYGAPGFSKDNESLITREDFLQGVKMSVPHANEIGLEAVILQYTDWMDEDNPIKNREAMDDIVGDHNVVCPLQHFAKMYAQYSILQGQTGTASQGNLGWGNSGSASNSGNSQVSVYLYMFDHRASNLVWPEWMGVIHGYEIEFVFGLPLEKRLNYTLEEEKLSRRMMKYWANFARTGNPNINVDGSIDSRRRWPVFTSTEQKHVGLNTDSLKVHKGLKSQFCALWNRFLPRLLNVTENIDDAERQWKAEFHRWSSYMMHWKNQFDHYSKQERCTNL
Amyloid-beta precursor protein, sequence (P05067 whole entry): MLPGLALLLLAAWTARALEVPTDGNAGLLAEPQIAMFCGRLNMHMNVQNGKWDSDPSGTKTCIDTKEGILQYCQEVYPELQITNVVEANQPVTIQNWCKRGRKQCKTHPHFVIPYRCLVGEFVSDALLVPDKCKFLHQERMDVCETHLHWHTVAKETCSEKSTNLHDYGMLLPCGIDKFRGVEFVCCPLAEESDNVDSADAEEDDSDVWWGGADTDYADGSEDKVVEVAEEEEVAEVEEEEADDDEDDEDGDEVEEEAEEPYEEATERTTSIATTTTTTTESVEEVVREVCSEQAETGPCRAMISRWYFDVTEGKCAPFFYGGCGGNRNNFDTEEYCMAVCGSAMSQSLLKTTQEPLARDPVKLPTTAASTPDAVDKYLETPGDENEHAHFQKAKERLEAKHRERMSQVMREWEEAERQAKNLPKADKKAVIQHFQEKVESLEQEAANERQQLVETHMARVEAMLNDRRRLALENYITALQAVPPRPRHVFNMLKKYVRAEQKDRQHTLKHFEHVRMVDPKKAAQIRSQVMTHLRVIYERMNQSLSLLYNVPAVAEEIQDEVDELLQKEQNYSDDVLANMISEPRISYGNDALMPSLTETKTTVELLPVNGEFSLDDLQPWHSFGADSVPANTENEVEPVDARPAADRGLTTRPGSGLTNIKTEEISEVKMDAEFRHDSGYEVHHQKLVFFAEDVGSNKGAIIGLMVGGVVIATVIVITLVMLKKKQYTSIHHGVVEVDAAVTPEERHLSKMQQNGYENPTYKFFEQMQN

SMILES	Activity [1]	IC50 [2]	IC50 [3]	IC50 [4]	IC50 [5]	IC50 [6]	Activity [7]	Activity [8]
CN(C)c1ccc(O)c(CNc2ccc(/C=C/c3cc(O)cc(O)c3)cc2)c1	Non-toxic	14.1 µM	7.08 µM	21.2 µM	6.27 µM	6.51 µM	–	–
COc1cc(/C=C/c2ccc(NCc3cc(N(C)C)ccc3O)cc2)cc(OC)c1	Non-toxic	12.2 µM	8.19 µM	> 50 µM	36 µM	7.56 µM	Non-toxic	–
Cc1c(C)c2c(c(C)c1O)CCC(C)(C(=O)O)O2 (racemic)	–	–	–	–	–	–	–	Active
